STAT1 blocker: STAT1 signaling inhibitors, primary screen, cell-based, HTS, luciferase reporter; NIH 3T3 STAT1-luciferase reporter, IFN-gamma, luminescence; inhibition, % at 5.5 µM; 200,000 tested, 0.35% active;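 active = inhibition above a set limit, the mean inhibition across all tested compounds plus 3 SD, cut at about 34% in these data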;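 note: 0% = IFN-gamma with DMSO and 100% = IFN-gamma with 300 µM nifuroxazide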
STAT1 act: STAT1 signaling activators, primary screen, cell-based, HTS, luciferase reporter; NIH 3T3 STAT1-luciferase reporter, IFN-gamma, luminescence; 100% = IFN-gamma alone, no compound; activation (% of control), % at 5.5 µM; 200,000 tested, 2.6% active; AID 932, 2007;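 active = activation above the screen-wide mean activation plus 3 SD, cut at about 130% in these data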;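 note: raw ratio to IFN-gamma control signal so 100% means no change and 0% no light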
STAT3 activator: IL-6 driven STAT3 reporter potentiators, primary screen, U3A cells, luciferase, luminescence, MLSCN library; AID 871, 2007; 190,000 tested, 0.91% active; activation (% of control), % at 5.6 µM; IL-6 STAT3-luciferase reporter; 100% = signal with IL-6 EC80 alone;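 active = activation above the screen-wide mean of compound activation plus 3 SD, cut at about 130% in these data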;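 note: 0% = background luminescence of wells with medium and substrate only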
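Material: human U3A cells carrying STAT3-luciferase construct. Measured by: reporter luminescence signal. Timing: compound 1 h, then IL-6 6 h at 37 °C.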
NF-kB neuron act: activators of NF-kB expression in neurons, primary screen, cell-based, HTS; human neuronal cells, NF-kB reporter expression; active compounds read high; fold change at 12.5 µM; AID 1239, 2008; 190,000 tested, 1.6% active; in the data active = fold change above about 3.3
APP 5'UTR act: activators of APP 5'UTR luciferase reporter, primary screen, SH-SY5Y cells | 190,000 tested, 1% active | SH-SY5Y APP 5'UTR luciferase reporter, luminescence; zero percent = DMSO vehicle wells | activation, % at 2 µM;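 active = activation above a set limit, based on mean plus 3 SD of controls, cut at about 140% in these data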
STAT3 inh: IL-6 driven STAT3 reporter inhibitors, primary screen, U3A cells, luciferase, luminescence, MLSCN library; IL-6 STAT3-luciferase reporter; host cell line lacks STAT1; AID 862, 2007; 190,000 tested, 0.89% active; inhibition, % at 5.5 µM;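 active = inhibition above the mean inhibition across all screened compounds plus 3 SD, cut at about 44% in these data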;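 note: 0% = DMSO only wells and 100% = 100 µM nifuroxazide control wells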
STAT1 activ conf: STAT1 signaling activators, confirmation, cell-based, HTS, luciferase reporter; activation (% of control), % at 5.7 µM; 1,200 tested, 97% active; NIH 3T3 STAT1-luciferase reporter, IFN-gamma potentiation, luminescence; 100% = IFN-gamma EC80 alone, no compound; shares compounds with STAT1 act;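 active = activation above a set limit carried over from the earlier primary STAT1 screen, cut at about 140% in these data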;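 note: simple ratio to median IFN-gamma plus DMSO wells so 0% means no light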
NFkB act: NF-kB reporter activators, TNF-alpha stimulated, counter-screen for STAT1 activator project, cell-based, HEK293T, luciferase luminescence | shares compounds with STAT1 act | 100% = TNF-alpha with vehicle only | activation (% of control), % at 5.7 µM | 1,200 tested, 43% active;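 active = activation above the mean of solvent-only control wells plus 3 SD, set per campaign, cut at about 130% in these data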;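 note: TNF-alpha given at a submaximal dose yielding about 80% of full reporter signal; values are well signal over median control so 100% means no change and 0% no light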
STAT3 act 2: STAT3 reporter activation by STAT1 hits, confirmation, counter-screen for STAT1 activator project, U3A cells, luciferase, luminescence. activation (% of control), % at 5.7 µM. shares compounds with STAT1 act. AID 1316, 2008. 1,200 tested, 46% active. IL-6; cells lack STAT1; 100 = IL-6 alone, no compound effect;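 active = activation above the solvent-only control well mean plus 3 SD, set per plate batch, cut at about 110% in these data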;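 note: 0% = no luminescence and 100% = median IL-6 plus DMSO wells; higher means more STAT3 reporter activation so hits are non-selective activators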
The depositor's hits bear a star; / = no result given. The list is not random: actives were taken first. Their share in the collection is about 4.9%.

SMILES	STAT1 blocker	STAT1 act	STAT3 activator	NF-kB neuron act	APP 5'UTR act	STAT3 inh	STAT1 activ conf	NFkB act	STAT3 act 2
O=C(Cc1ccc2c(c1)OCCO2)N1CCN(c2ccccc2)CC1	-4	104	99	1.2	2	9	/	/	/
Cc1cccc(N/C=C/c2onc(C)c2[N+](=O)[O-])c1	-57	155*	115	1.1	16	-18	199*	141*	107
Cc1cccc(NC(NC(=O)Cc2ccccc2)C(Cl)(Cl)Cl)c1 (centres undefined)	4	96	106	1	3	-9	/	/	/
c1ccc(N2CCN(c3cnc4ccccc4n3)CC2)cc1	-70	175*	87	6.5*	11	16	219*	130	97
C#CCn1c(=NC(=O)c2cccs2)sc2cccc(OC)c21	-24	122	122	1.4	16	-22	/	/	/
O=c1oc(Nc2cccc(Cl)c2)nc2ccccc12	-65	157*	103	2.4	71	8	177*	118	157*
O=C(NC(=S)Nc1ccc2c(c1)OCCO2)c1cccc(Br)c1	-59	153*	113	4.8*	91	-12	176*	133*	118*
Cn1ncc2c(NNC(=O)c3ccc(Cl)cc3Cl)ncnc21	7	94	90	1.1	-10	14	/	/	/
COc1ccc(Cn2c(C3CC3)nc3ccc(NC(C)=O)cc3c2=O)cc1	-75	169*	118	4.3*	142*	-12	213*	143*	134*
CC(=O)N1N=C(c2ccc(C)cc2)OC1c1ccc(Br)cc1 (centres undefined)	-60	154*	113	3	38	-13	182*	148*	117*
CCCOC(=O)Nc1ccc(N2CCCCC2)cc1	-49	154*	75	5.1*	95	30	177*	115	100
COc1ccc(NC(=O)COc2ccc(C(=O)OCC(=O)N(C(C)C)C(C)C)cc2OC)cc1	9	92	100	1	-13	8	/	/	/
COc1ccc(-c2csc(-c3ccc(C(=O)O)cc3)n2)cc1	-91	182*	106	7.6*	129	6	242*	146*	144*
CCOC(=O)C(=O)N=Nc1c(O)n(C)c2ccccc12	-11	109	94	1.3	3	12	/	/	/
Cn1cc(C(=O)Nc2ccc(F)c(Cl)c2)cn1	-10	109	96	1.5	17	9	/	/	/
COc1ccccc1-c1nnc(SCC(=O)N2CCC(C)CC2)o1	-1	101	117	1.1	33	-18	/	/	/
Cc1ccc(SCc2cc(=O)[nH]c(Nc3nc(C)c4ccc(C)cc4n3)n2)cc1	7	94	99	0.9	3	1	/	/	/
Cc1ccc(NC(=S)NC(=O)c2ccc(Br)o2)c(C)c1	-59	152*	90	2.2	94	15	164*	128	107
CC(C)(C)C(=O)c1cnc(Nc2ccccc2Cl)s1	-64	158*	97	5.1*	114	3	204*	133	111*
O=[N+]([O-])c1ccccc1OCCCn1cnc2ccccc21	-79	169*	104	4.1*	130	0	188*	132	106
